Data as given in article PMC7433031 (European journal of medicinal chemistry, 2020).

Assays:
[1] = test system: MOLT-4 T-ALL cells; assay: MOLT-4 cell viability assay; format: cell-based, human
[2] = test system: BCL-XL / BCL-2 ternary complexes with DT2216 and VHL; settings: live cells, nanoBRET assay; cited from earlier work
[3] = test system: H146 small cell lung cancer cell line; assay: H146 cell viability assay; format: cell-based; settings: Homo sapiens, NCI-H146, 48 h, read-out: IC50 48 h treatment H146
How it was run: (§1)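 NCI-H146 small-cell lung cancer and RS4;11 B-ALL cells maintained in RPMI 1640 plus 10% FBS and 1% penicillin-streptomycin. Cells seeded at 5×10⁴ to 1×10⁵ per well and treated with test compound for 48 h. Viability measured by tetrazolium-based MTS assay, with IC50 calculated from the viability data.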

[4] = test system: human platelets; assay: Human platelet viability assay; format: cell-based; settings: Homo sapiens, Platelet, 48 h, read-out: IC50 48 h treatment Platelets
How it was run: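 Platelets were separated from purchased platelet-rich plasma in acid citrate buffer with 1 μM PGE1 and 0.2 units/mL apyrase (final). Cells were centrifuged and adjusted to 2 × 10⁸/mL in HEPES Tyrode's buffer with 10% FBS, 1 μM PGE1 and 0.2 units/mL apyrase. They were treated for 48 h, with or without a 10 μM pomalidomide block, and read by MTS. IC50 values were curve-fitted. The ratio divides platelet IC50 by 48 h MOLT-4 MTS IC50.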

[5] = test system: PARP and caspase-3 cleavage; assay: Western blot of cleaved-PARP and cleaved-caspase-3 in MOLT-4 cells; format: cell-based, human; settings: MOLT-4, 16 h, indicated concentrations
How it was run: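 MOLT-4 cells were exposed to a range of test compound concentrations for 16 h. Cleaved PARP and cleaved caspase-3 were detected by immunoblot. Equal protein was run on 4–20% Tris-glycine gels and transferred to PVDF. Membranes were blocked in 5% milk/TBS-Tween, given primary antibody overnight at 4 °C, then HRP secondary and ECL. β-actin served as loading control.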

[6] = test system: RS4;11 B-cell ALL cell line; assay: RS4; format: cell-based; settings: Homo sapiens, RS4-11, 48 h, read-out: IC50 48 h treatment RS4;11
How it was run: as §1

[7] = target: BCL-XL (Homo sapiens, UniProt Q07817); assay: Western blot of BCL-XL protein levels in MOLT-4 cells; format: cell-based
How it was run: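 MOLT-4 cells were treated for 16 h with test compound (100 nM for VHL-based, 50 nM for CRBN-based, or a concentration series for DC50). Other runs used 100 nM over a time course, or 16 h exposure followed by washout into drug-free medium. Some cells were pretreated 2 h with 10 μM pomalidomide or 1 μM MG-132. Immunoblot bands were normalized to β-actin and expressed as % remaining versus vehicle.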

Sequence of BCL-XL (Q07817 whole entry): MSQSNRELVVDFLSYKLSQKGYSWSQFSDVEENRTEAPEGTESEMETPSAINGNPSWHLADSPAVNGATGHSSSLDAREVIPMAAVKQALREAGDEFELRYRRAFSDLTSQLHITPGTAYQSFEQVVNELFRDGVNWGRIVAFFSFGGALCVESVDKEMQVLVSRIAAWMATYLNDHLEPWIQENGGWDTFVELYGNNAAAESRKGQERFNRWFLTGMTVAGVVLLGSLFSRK

Compound	times more potent than ABT-263 in reducing MOLT-4 cell viability ([1]; MOLT-4, versus ABT-263)	formation of stable ternary complexes with VHL [2]	IC50 [3]	IC50 ([1]; Homo sapiens, MOLT-4, 48 h, read-out: IC50, reduction of MOLT-4 cell viability)	IC50 [4]	PARP and caspase-3 cleavage [5]	IC50 [6]	effects on BCL-XL protein levels after drug washout ([7]; MOLT-4, 100 nM for 16 h then washout)	BCL-XL degradation after pretreatment with MG-132 or pomalidomide ([7]; MOLT-4, 1 μM MG-132 or 10 μM pomalidomide pretreatment for 2 h)	BCL-XL degradation at indicated concentrations ([7]; MOLT-4, 16 h, Western blot (Figure 5A, 5F))
Cc1ncsc1-c1ccc([C@H](C)NC(=O)[C@@H]2C[C@@H](O)CN2C(=O)[C@@H](NC(=O)CCCCCC(=O)N2CCN(CC[C@H](CSc3ccccc3)Nc3ccc(S(=O)(=O)NC(=O)c4ccc(N5CCN(CC6=C(c7ccc(Cl)cc7)CCC(C)(C)C6)CC5)cc4)cc3S(=O)(=O)C(F)(F)F)CC2)C(C)(C)C)cc1 [Compound 1e, (2S,4R)-1-((S)-2-(7-(4-((R)-3-((4-(N-(4-(4-((4’-Chloro-4,4-dimethyl-3,4,5,6-tetrahydro-[1,1’-biphenyl]-2-yl)methyl)piperazin-1-yl)benzoyl)sulfamoyl)-2-((trifluoromethyl)sulfonyl)phenyl)amino)-4-(phenylthio)butyl)piperazin-1-yl)-7-oxoheptanamido)-3,3-dimethylbutanoyl)-4-hydroxy-N-((S)-1-(4-(4-methylthiazol-5-yl)phenyl)ethyl)pyrrolidine-2-carboxamide]	3 times	BCL-XL, but not BCL-2, can form stable ternary complexes	–	–	–	–	–	–	–	–
CN(CCOCCOCCOCCNc1cccc2c1C(=O)N(C1CCC(=O)NC1=O)C2=O)CC[C@H](CSc1ccccc1)Nc1ccc(S(=O)(=O)NC(=O)c2ccc(N3CCN(CC4=C(c5ccc(Cl)cc5)CCC(C)(C)C4)CC3)cc2)cc1S(=O)(=O)C(F)(F)F (stereo partly drawn) [Compound 17b, 4-(4-((4’-Chloro-4,4-dimethyl-3,4,5,6-tetrahydro-[1,1’-biphenyl]-2-yl)methyl)piperazin-1-yl)-N-((4-(((15R)-1-((2-(2,6-dioxopiperidin-3-yl)-1,3-dioxoisoindolin-4-yl)amino)-12-methyl-16-(phenylthio)-3,6,9-trioxa-12-azahexadecan-15-yl)amino)-3-((trifluoromethyl)sulfonyl)phenyl)sulfonyl)benzamide]	–	–	25.3 nM	10.1 nM	1220 nM	dose-dependently increased	41.8 nM	long-lasting and also reversible	can be abrogated	dose-dependently induced BCL-XL degradation
